In ChEMBL document CHEMBL3124907:
Values belong to the compound of their own block, whether it stands above or below them.

Key:
[1] = target: T1, 5-hydroxytryptamine receptor 2C (Homo sapiens) (UniProt P28335); experiment: Inhibition of 5-HT2C receptor (unknown origin) at 10 uM by radioligand binding assay relative to control
T1 sequence (whole entry): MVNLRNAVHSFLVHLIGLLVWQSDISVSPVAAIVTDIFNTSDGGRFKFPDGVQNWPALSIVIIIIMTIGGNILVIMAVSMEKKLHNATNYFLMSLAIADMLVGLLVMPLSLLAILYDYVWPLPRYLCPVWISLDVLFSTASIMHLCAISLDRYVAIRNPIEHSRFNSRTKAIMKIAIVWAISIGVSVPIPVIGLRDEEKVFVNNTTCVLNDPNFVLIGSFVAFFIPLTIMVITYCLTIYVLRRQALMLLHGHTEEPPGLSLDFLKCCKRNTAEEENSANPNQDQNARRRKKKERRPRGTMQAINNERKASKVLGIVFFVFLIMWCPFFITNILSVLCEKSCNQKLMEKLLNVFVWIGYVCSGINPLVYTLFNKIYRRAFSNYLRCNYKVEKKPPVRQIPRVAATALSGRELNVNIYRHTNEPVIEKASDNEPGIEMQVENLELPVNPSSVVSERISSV

[2] = target: 5-hydroxytryptamine receptor 2B (Homo sapiens) (UniProt P41595); experiment: Inhibition of 5-HT2B receptor (unknown origin) at 10 uM by radioligand binding assay relative to control
[3] = target: 5-hydroxytryptamine receptor 2A (Homo sapiens) (UniProt P28223); experiment: Inhibition of 5-HT2A receptor (unknown origin) at 10 uM by radioligand binding assay relative to control
[4] = target: 5-hydroxytryptamine receptor 2B (Homo sapiens) (UniProt P41595); experiment: Agonist activity at 5-HT2B receptor (unknown origin) expressed in Flp-In HEK cells assessed as stimulation of calcium mobilization at 10 uM relative to 5-HT; format: functional, cell-based; settings: HEK293
Summary of the method: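 Agonist-mode calcium mobilization in Flp-In HEK cells expressing 5-HT2B, with test compound at 10 µM. Response expressed as percent of the maximal 5-HT response.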

[5] = target: Translocator protein (Homo sapiens) (UniProt P30536); experiment: Inhibition of PBR (unknown origin) at 10 uM by radioligand binding assay relative to control
[6] = target: Muscarinic acetylcholine receptor M5 (Homo sapiens) (UniProt P08912); experiment: Inhibition of muscarinic M5 receptor (unknown origin) at 10 uM by radioligand binding assay relative to control
[7] = target: Glutamate [NMDA] receptor (Homo sapiens) (UniProt Q05586+Q12879+Q13224+O15399+O60391+Q14957+Q8TCU5); experiment: Inhibition of NMDA receptor (unknown origin) at 10 uM by radioligand binding assay relative to control
[8] = target: Muscarinic acetylcholine receptor M2 (Homo sapiens) (UniProt P08172); experiment: Inhibition of muscarinic M2 receptor (unknown origin) at 10 uM by radioligand binding assay relative to control
[9] = target: Sodium-dependent noradrenaline transporter (Homo sapiens) (UniProt P23975); experiment: Inhibition of NET (unknown origin) at 10 uM by radioligand binding assay relative to control
Rattus norvegicus = organism: Rattus norvegicus; experiment: Inhibition of benzodiazepine receptor in rat brain at 10 uM by radioligand binding assay relative to control; format: tissue-based
[10] = target: Beta-2 adrenergic receptor (Homo sapiens) (UniProt P07550); experiment: Inhibition of beta-2 adrenergic receptor (unknown origin) at 10 uM by radioligand binding assay relative to control
[11] = target: Alpha-2C adrenergic receptor (Homo sapiens) (UniProt P18825); experiment: Inhibition of alpha2C adrenergic receptor (unknown origin) at 10 uM by radioligand binding assay relative to control
[12] = target: Alpha-2A adrenergic receptor (Homo sapiens) (UniProt P08913); experiment: Inhibition of alpha2A adrenergic receptor (unknown origin) at 10 uM by radioligand binding assay relative to control
[13] = target: Alpha-1D adrenergic receptor (Homo sapiens) (UniProt P25100); experiment: Inhibition of alpha1D adrenergic receptor (unknown origin) at 10 uM by radioligand binding assay relative to control
[14] = target: Alpha-1B adrenergic receptor (Homo sapiens) (UniProt P35368); experiment: Inhibition of alpha1B adrenergic receptor (unknown origin) at 10 uM by radioligand binding assay relative to control
[15] = target: Alpha-1A adrenergic receptor (Homo sapiens) (UniProt P35348); experiment: Inhibition of alpha1A adrenergic receptor (unknown origin) at 10 uM by radioligand binding assay relative to control
Homo sapiens = organism: Homo sapiens; experiment: Inhibition of sigma-2 receptor (unknown origin) at 10 uM by radioligand binding assay relative to control
[16] = target: Histamine H3 receptor (Homo sapiens) (UniProt Q9Y5N1); experiment: Inhibition of histamine H3 receptor (unknown origin) at 10 uM by radioligand binding assay relative to control
[17] = target: Histamine H1 receptor (Homo sapiens) (UniProt P35367); experiment: Inhibition of histamine H1 receptor (unknown origin) at 10 uM by radioligand binding assay relative to control
[18] = target: D(1B) dopamine receptor (Homo sapiens) (UniProt P21918); experiment: Inhibition of dopamine D5 receptor (unknown origin) at 10 uM by radioligand binding assay relative to control
[19] = target: D(1A) dopamine receptor (Homo sapiens) (UniProt P21728); experiment: Inhibition of dopamine D1 receptor (unknown origin) at 10 uM by radioligand binding assay relative to control
[20] = target: Sodium-dependent serotonin transporter (Homo sapiens) (UniProt P31645); experiment: Inhibition of SERT (unknown origin) at 10 uM by radioligand binding assay relative to control
[21] = target: 5-hydroxytryptamine receptor 7 (Homo sapiens) (UniProt P34969); experiment: Inhibition of 5-HT7 receptor (unknown origin) at 10 uM by radioligand binding assay relative to control
[22] = target: 5-hydroxytryptamine receptor 6 (Homo sapiens) (UniProt P50406); experiment: Inhibition of 5-HT6 receptor (unknown origin) at 10 uM by radioligand binding assay relative to control
[23] = target: 5-hydroxytryptamine receptor 3A (Homo sapiens) (UniProt P46098); experiment: Inhibition of 5-HT3 receptor (unknown origin) at 10 uM by radioligand binding assay relative to control
[24] = target: 5-hydroxytryptamine receptor 1D (Homo sapiens) (UniProt P28221); experiment: Inhibition of 5-HT1D receptor (unknown origin) at 10 uM by radioligand binding assay relative to control
[25] = target: 5-hydroxytryptamine receptor 1B (Homo sapiens) (UniProt P28222); experiment: Inhibition of 5-HT1B receptor (unknown origin) at 10 uM by radioligand binding assay relative to control
[26] = target: 5-hydroxytryptamine receptor 1A (Homo sapiens) (UniProt P08908); experiment: Inhibition of 5-HT1A receptor (unknown origin) at 10 uM by radioligand binding assay relative to control
Sequence of 5-hydroxytryptamine receptor 1A (Homo sapiens) (P08908 whole entry): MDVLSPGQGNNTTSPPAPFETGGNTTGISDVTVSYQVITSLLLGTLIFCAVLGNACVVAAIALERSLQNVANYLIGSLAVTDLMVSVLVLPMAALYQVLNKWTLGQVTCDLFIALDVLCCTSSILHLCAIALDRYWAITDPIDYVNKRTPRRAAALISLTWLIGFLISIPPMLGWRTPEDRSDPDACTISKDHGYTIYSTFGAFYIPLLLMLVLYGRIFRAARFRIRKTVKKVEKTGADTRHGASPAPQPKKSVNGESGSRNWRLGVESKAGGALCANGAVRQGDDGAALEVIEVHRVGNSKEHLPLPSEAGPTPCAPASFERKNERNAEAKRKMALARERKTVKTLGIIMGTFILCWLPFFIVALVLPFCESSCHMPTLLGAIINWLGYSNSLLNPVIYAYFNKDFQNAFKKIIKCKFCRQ

Sequence of 5-hydroxytryptamine receptor 2B (Homo sapiens) (P41595 whole entry): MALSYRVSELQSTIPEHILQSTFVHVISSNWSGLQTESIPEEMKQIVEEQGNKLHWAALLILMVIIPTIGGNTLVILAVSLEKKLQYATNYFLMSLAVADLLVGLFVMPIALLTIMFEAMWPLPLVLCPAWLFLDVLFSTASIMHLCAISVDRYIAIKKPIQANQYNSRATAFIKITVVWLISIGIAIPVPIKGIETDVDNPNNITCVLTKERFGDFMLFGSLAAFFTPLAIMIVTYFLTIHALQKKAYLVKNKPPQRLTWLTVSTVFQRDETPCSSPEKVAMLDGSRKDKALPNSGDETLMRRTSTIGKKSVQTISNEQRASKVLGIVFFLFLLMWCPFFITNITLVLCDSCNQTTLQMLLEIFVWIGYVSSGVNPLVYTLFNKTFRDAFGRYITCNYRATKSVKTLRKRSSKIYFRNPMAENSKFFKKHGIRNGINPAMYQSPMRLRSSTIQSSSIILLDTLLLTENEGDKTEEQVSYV
Sequence of 5-hydroxytryptamine receptor 2A (Homo sapiens) (P28223 whole entry): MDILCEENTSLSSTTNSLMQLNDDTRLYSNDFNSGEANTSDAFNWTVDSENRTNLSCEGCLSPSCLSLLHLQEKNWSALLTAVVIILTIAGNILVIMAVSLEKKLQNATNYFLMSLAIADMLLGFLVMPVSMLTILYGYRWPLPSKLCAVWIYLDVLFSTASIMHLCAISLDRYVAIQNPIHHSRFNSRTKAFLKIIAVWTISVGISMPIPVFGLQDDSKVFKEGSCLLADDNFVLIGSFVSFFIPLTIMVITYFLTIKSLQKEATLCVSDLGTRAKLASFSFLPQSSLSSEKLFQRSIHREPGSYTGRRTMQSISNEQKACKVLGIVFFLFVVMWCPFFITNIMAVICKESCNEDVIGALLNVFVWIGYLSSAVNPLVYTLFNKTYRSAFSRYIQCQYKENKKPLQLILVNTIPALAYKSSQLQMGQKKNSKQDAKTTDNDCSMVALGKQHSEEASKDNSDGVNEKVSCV
Sequence of Muscarinic acetylcholine receptor M5 (Homo sapiens) (P08912 whole entry): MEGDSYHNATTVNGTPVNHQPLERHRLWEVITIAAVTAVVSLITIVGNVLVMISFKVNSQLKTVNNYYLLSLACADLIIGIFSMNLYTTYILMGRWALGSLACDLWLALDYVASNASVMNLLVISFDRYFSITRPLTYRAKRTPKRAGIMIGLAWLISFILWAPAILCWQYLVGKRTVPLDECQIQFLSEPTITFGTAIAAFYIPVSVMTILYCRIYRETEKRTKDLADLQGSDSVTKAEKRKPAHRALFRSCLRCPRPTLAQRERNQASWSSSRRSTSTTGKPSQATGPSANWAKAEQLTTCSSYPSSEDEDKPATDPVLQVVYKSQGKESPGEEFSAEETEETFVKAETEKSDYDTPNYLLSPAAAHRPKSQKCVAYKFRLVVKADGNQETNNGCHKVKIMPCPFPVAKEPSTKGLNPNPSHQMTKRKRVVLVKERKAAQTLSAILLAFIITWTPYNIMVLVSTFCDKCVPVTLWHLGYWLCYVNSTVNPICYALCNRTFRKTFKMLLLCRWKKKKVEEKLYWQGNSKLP
Sequence of Histamine H1 receptor (Homo sapiens) (P35367 whole entry): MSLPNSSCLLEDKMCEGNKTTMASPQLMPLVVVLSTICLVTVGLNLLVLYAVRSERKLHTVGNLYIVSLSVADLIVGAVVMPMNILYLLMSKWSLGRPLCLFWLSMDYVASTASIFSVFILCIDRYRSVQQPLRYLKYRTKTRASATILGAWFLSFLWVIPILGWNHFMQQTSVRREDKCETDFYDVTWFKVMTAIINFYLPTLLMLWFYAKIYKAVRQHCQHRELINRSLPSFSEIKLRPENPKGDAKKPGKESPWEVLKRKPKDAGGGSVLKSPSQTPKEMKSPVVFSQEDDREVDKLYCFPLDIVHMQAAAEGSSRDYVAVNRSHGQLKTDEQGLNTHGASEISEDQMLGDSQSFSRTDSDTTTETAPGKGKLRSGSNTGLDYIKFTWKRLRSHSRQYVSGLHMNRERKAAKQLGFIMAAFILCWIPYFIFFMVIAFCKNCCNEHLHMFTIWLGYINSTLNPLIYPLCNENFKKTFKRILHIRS
Sequence of 5-hydroxytryptamine receptor 7 (Homo sapiens) (P34969 whole entry): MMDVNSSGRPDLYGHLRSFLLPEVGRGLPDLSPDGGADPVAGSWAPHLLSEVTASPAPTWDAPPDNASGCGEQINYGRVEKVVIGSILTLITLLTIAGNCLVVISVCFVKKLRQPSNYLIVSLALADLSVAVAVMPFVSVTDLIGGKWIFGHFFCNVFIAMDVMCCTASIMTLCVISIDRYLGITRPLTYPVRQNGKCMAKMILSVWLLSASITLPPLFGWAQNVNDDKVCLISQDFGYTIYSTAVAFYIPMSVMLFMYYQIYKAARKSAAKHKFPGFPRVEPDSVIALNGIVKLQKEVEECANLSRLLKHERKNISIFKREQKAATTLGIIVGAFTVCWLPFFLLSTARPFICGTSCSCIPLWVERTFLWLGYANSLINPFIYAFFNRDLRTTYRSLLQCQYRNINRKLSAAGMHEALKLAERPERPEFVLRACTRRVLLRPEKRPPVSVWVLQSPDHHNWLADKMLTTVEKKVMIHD
Sequence of Histamine H3 receptor (Homo sapiens) (Q9Y5N1 whole entry): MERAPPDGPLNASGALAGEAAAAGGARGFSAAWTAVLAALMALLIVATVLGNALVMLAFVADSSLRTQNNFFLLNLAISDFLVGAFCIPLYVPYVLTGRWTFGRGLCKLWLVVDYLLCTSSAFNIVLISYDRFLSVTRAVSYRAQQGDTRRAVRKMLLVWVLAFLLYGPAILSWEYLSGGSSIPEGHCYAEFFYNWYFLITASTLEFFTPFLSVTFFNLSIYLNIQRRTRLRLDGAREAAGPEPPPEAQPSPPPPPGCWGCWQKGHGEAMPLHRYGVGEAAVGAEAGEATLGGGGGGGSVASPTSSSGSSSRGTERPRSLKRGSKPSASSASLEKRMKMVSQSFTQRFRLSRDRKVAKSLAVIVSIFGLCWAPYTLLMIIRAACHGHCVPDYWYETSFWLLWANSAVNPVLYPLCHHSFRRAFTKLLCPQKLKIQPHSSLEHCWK
Sequence of 5-hydroxytryptamine receptor 1B (Homo sapiens) (P28222 whole entry): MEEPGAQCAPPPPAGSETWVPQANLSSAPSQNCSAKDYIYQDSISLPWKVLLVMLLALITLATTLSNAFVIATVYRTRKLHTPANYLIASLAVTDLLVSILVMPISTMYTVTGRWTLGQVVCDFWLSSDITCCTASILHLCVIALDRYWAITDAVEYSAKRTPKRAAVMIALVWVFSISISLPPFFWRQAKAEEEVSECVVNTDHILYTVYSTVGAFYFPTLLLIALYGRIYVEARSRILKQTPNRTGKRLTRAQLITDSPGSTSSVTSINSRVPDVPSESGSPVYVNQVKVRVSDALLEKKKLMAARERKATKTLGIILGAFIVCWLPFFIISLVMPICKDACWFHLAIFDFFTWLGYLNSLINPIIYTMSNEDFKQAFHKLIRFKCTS
Sequence of Beta-2 adrenergic receptor (Homo sapiens) (P07550 whole entry, looked up): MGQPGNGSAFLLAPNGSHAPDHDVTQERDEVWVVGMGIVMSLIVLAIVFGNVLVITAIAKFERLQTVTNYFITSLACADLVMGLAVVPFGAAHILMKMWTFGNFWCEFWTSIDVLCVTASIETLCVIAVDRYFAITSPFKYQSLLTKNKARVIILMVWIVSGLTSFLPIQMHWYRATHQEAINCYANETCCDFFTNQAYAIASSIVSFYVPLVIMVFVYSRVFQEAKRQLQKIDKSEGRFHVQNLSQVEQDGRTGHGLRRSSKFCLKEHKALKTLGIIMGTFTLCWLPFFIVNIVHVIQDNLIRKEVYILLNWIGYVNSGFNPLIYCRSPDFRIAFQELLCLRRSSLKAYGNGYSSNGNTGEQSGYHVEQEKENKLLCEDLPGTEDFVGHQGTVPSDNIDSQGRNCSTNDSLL
Sequence of Alpha-2A adrenergic receptor (Homo sapiens) (P08913 whole entry): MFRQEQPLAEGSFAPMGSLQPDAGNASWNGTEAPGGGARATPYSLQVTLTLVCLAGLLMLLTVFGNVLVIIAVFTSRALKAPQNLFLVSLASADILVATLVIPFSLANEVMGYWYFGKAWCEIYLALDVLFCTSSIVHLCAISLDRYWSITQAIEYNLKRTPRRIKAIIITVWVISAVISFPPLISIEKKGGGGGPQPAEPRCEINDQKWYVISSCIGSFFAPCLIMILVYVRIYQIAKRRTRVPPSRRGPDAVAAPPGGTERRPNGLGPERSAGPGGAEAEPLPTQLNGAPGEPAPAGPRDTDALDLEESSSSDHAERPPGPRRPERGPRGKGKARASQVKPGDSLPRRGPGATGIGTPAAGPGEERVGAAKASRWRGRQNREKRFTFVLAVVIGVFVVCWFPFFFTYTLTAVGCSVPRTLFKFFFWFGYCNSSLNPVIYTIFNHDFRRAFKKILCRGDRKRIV
Sequence of Translocator protein (Homo sapiens) (P30536 whole entry): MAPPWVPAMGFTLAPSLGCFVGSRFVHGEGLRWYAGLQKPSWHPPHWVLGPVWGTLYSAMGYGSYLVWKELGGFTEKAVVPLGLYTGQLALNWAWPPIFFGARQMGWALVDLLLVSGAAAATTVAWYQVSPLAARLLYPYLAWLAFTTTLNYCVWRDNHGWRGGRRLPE

SMILES: O=c1cc(CCCc2ccccc2)oc2cccc(O)c12
inhibition [1]: 7.9%
inhibition [2]: 70.4%
inhibition [3]: 5.4%

SMILES: O=c1cc(CCc2ccccc2)oc2cccc(O)c12
Activity [4]: 0.6%
inhibition [5]: 2.8%
inhibition [6]: 19.3%
inhibition [7]: 17.4%
inhibition [8]: 1.8%
inhibition [9]: 34.6%
inhibition (Rattus norvegicus): 0.1%
inhibition [10]: 1.4%
inhibition [11]: 32.7%
inhibition [12]: 22.2%
inhibition [13]: 2.1%
inhibition [14]: 2.9%
inhibition [15]: 16.9%
inhibition (Homo sapiens): 36.8%
inhibition [16]: 15.9%
inhibition [17]: 13%
inhibition [18]: 0.4%
inhibition [19]: 24.7%
inhibition [20]: 28.9%
inhibition [21]: 35.9%
inhibition [22]: 5.8%
inhibition [23]: 61.7%
inhibition [24]: 4.3%
inhibition [25]: 3.7%
inhibition [26]: 5.4%

SMILES: O=c1cc(CCCCc2ccccc2)oc2cccc(O)c12
inhibition [1]: 14.7%
inhibition [2]: 45.2%
inhibition [3]: 5.7%

The next lines start with the values.

inhibition [1]: 23.5%
inhibition [2]: 31.5%
inhibition [3]: -4.5%
SMILES: O=c1cc(Cc2cccs2)oc2cccc(O)c12

inhibition [1]: 24.8%
inhibition [2]: 30.6%
inhibition [3]: 1.4%
SMILES: O=c1cc(Cc2ccccc2)oc2cccc(O)c12

inhibition [1]: 19.6%
inhibition [2]: 74.8%
inhibition [3]: 1.4%
SMILES: O=c1cc(CCc2cccs2)oc2cccc(O)c12

inhibition [1]: 7.8%
inhibition [2]: 50%
inhibition [3]: 0.2%
SMILES: O=c1cc(COc2ccccc2)oc2cccc(O)c12
